Screening data deposited in PubChem BioAssay by The Scripps Research Institute Molecular Screening Center.
NPY Y1 blocker: NPY-Y1 (human) receptor antagonism; 200,000 compounds, 1% hits; HEK293-CNG Y1 cells, membrane potential fluorescence; NPY at EC95, then isoproterenol; P25929; inhibition, % at 3.6 µM; AID 1040;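 active means inhibition above the campaign mean inhibition of all tested compounds plus 3 SD, cut at about 20% in these data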;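 further: 0% = DMSO wells given NPY plus isoproterenol and 100% = isoproterenol alone without NPY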
Target sequence (P25929 whole entry, looked up): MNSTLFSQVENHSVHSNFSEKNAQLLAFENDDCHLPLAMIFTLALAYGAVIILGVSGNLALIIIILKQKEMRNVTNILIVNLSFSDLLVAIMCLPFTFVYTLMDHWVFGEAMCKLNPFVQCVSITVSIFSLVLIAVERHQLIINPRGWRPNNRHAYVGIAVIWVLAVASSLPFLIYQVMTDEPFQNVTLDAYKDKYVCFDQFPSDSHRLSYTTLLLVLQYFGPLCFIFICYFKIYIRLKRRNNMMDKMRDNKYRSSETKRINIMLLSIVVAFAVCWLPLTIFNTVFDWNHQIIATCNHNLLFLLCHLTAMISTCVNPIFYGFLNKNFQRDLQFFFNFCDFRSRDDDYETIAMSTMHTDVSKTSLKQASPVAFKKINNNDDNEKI
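Material: Y1- and CNG-channel-expressing HEK293 cells / Probe or stimulus: NPY 25 nM then isoproterenol 1 µM plus Ro 20-1724 25 µM / Doses: 3.6 µM single dose, DMSO 0.4% / Schedule: compound incubation 1 h at room temperature, readout 45 min post-stimulation / Signal: membrane potential fluorescence / Benchmarks: isoproterenol-only wells as full block versus NPY-plus-isoproterenol wells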
S1P4 antag: blocks the human S1P4 receptor; S1P4-expressing cells, antagonist mode, reporter read-out; 220,000 compounds, 0.26% hits; inhibition, % at 4.98 µM; AID 1510; in the data active means inhibition above about 29%;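 further: 0% = wells stimulated with agonist and 100% = vehicle wells without agonist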
NPY-Y2 antag: NPY-Y2 (human) receptor antagonism | NPY-Y2 expressing cells, antagonist mode | P49146 | inhibition, % at 2.7 µM | 140,000 compounds, 0.99% hits | AID 793; in the data active means inhibition above about 17%;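 further: 0% = vehicle with agonist challenge and 100% = reference antagonist with challenge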
Target sequence (P49146 whole entry, looked up): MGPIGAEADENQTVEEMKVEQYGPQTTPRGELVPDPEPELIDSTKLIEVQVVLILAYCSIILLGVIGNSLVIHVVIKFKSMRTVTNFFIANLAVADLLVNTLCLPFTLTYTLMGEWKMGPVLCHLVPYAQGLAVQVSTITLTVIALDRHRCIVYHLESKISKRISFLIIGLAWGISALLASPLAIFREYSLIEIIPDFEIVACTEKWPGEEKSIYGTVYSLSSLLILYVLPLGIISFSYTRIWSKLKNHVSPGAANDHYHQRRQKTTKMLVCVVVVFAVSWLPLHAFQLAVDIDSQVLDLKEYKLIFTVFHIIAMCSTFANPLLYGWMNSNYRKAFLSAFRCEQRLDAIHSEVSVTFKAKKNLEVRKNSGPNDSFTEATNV
NPY2 pot ag: potentiates or activates human NPY-Y2 receptor. P49146. cells expressing NPY-Y2, potentiator/agonist read-out. activation, % at 3.6 µM. 220,000 compounds, 0.45% hits. AID 1359; in the data active means activation above about 27%;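 further: cells stimulated with NPY near EC25 plus isoproterenol at EC100; 0% = vehicle plus submaximal agonist and 100% = vehicle plus saturating agonist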
NPY-Y1 PAM-ag: potentiates or activates human NPY-Y1 receptor. activation, % at 3.6 µM. P25929. NPY-Y1 expressing cells, potentiator/agonist activation. 220,000 compounds, 0.37% hits; in the data active means activation above about 33%, passing the limit was not always enough;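 further: cells stimulated with NPY at EC10 then isoproterenol at EC100; 0% = low agonist plus stimulus and 100% = saturating agonist plus stimulus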
S1P4 agonist: human S1P4 receptor agonism | S1P4-expressing cell line, agonist reporter assay | activation, % at 4.98 µM | 220,000 compounds, 0.35% hits; in the data active means activation above about 11%;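 further: 0% = DMSO vehicle and 100% = reference agonist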
NPY-Y1 confirm: confirmation of human NPY-Y1 receptor potentiators or agonists; cell-based NPY-Y1 potentiator/agonist assay; 280 compounds, 20% hits; shares compounds with NPY-Y1 PAM-ag; activation, % at 3.6 µM; in the data active means activation above about 45%;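 further: cells challenged with NPY at its EC10 plus isoproterenol stimulus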
NPY-Y2 counter: NPY-Y2 potentiation or agonism as NPY-Y1 counter-screen. 280 compounds, 20% hits. HEK293-CNG cells, membrane-potential fluorescence (FLIPR), 1536-well. activation, % at 3.6 µM. shares compounds with NPY-Y1 PAM-ag
NPY-Y1 agonist: activates human NPY-Y1, counter-screen for NPY-Y1 potentiators | shares compounds with NPY-Y1 PAM-ag | HEK293 Y1-CNGC, membrane potential fluorescence, agonist mode | activation, % at 3.6 µM | 280 compounds, 50% hits;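 active means percent activation above the mean of DMSO-only control wells plus 3 SD of those wells, cut at about 18% in these data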;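 further: cells challenged with isoproterenol plus Ro 20-1724 with no NPY in test wells; Y1 agonism lowers isoproterenol-driven cAMP and reduces probe fluorescence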
NPY-Y2 agonist: human NPY-Y2 agonism as NPY-Y1 counter-screen; activation, % at 3.6 µM; AID 1698; HEK293 Y2-CNGC, membrane potential fluorescence, agonist mode; 280 compounds, 67% hits; shares compounds with NPY-Y1 PAM-ag;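 active means activation above the solvent-only control wells' mean plus 3 SD, cut at about 11% in these data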;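 further: 0% = DMSO with isoproterenol and 100% = 40 nM NPY maximal response; agonism lowers cAMP so well fluorescence drops in active wells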
CNGC counter: counter-screen for NPY-Y1 potentiators or agonists: CNG channel inhibitors; HEK293-CNG parental, isoproterenol cAMP, membrane potential fluorescence; inhibition, % at 3.6 µM; 280 compounds, 42% hits; AID 1704; shares compounds with NPY-Y1 PAM-ag;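 active means inhibition above the mean of stimulated solvent-only control wells plus 3 SD, cut at about 22% in these data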;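 further: 0% = isoproterenol-stimulated DMSO wells and 100% = unstimulated DMSO wells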
NPY-Y2 pot conf: human NPY-Y2 potentiation or agonism, confirmation; shares compounds with NPY2 pot ag; cell-based NPY-Y2 potentiator/agonist assay; activation, % at 3.6 µM; 450 compounds, 20% hits
NPY-Y1 counter: NPY-Y1 potentiation or agonism as NPY-Y2 counter-screen; shares compounds with NPY2 pot ag; Y1 HEK293-CNG cells, membrane potential fluorescence; activation, % at 3.6 µM; 450 compounds, 20% hits; AID 1651; in the data active means activation above about 45%;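 further: cells stimulated with submaximal NPY then isoproterenol with phosphodiesterase inhibitor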
NPY-Y1 ag 2: activates human NPY-Y1, counter-screen for NPY-Y2 potentiators; 450 compounds, 37% hits; HEK293 Y1-CNGC, membrane potential fluorescence, agonism; shares compounds with NPY2 pot ag; activation, % at 3.6 µM;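 active means activation above the mean of DMSO-only control wells plus 3 SD, cut at about 18% in these data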;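 further: cells stimulated with 1 µM isoproterenol plus the PDE inhibitor Ro 20-1724; 0% = isoproterenol with DMSO and no NPY and 100% = 40 nM NPY; Y1 agonists lower the membrane potential dye signal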
CNGC inhibitor: counter-screen for NPY-Y2 potentiators: inhibitors of CNG channel activity; HEK293-CNG parental, isoproterenol cAMP, membrane potential fluorescence; 450 compounds, 32% hits; inhibition, % at 3.6 µM; AID 1703; shares compounds with NPY2 pot ag;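 active means inhibition above the control-well mean plus 3 SD of those wells, cut at about 22% in these data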;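 further: 0% = DMSO with isoproterenol and 100% = DMSO without isoproterenol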
Y2 agonist ctr: NPY-Y2 agonism, counter-screen for Y2 potentiators. activation, % at 3.6 µM. shares compounds with NPY2 pot ag. HEK293 Y2/CNGC cells, membrane potential fluorescence, agonist mode. 450 compounds, 56% hits. AID 1710;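 active means activation above the mean of solvent-only control wells plus 3 SD, cut at about 10% in these data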;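 further: cells stimulated by isoproterenol with no NPY added so direct agonism is tested; 0% = DMSO with isoproterenol alone and 100% = NPY at EC100 plus isoproterenol; agonism lowers probe fluorescence through less cAMP and CNG channel opening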
Starred values were filed as active, the others as inactive; . = no result given. Rows were chosen to be rich in hits. Some 2.4% of all compounds tested hit in one or more screens of this group. Unless noted, no stated cut-off is given here; in the data, active means activation above about 33%; inactive means the rest.

SMILES | NPY Y1 blocker | S1P4 antag | NPY-Y2 antag | NPY2 pot ag | NPY-Y1 PAM-ag | S1P4 agonist | NPY-Y1 confirm | NPY-Y2 counter | NPY-Y1 agonist | NPY-Y2 agonist | CNGC counter | others
O=C(c1ccc(CNS(=O)(=O)c2ccccc2)cc1)N1CCN(Cc2ccccc2)CC1 | -7 | -10 | 2 | 27* | 32 | -3 | . | . | . | . | . | NPY-Y2 pot conf=-5;NPY-Y1 counter=-9;NPY-Y1 ag 2=-15;CNGC inhibitor=1;Y2 agonist ctr=-1
O=[N+]([O-])c1cccc(NC2=NCCC2)c1 | 1 | -16 | . | 4 | 2 | 0 | . | . | . | . | .
COc1cccc(/C=N/Nc2snc(SC)c2C#N)c1O | -1 | 1 | 1 | 8 | 50* | 2 | -5 | 4 | -2 | 18* | 6
COc1ccc(N=C2O/C(=C/c3sc(=S)n(CC4CCCO4)c3O)N=C2C#N)cc1 (configuration not stated) | . | -5 | . | 21 | 53* | 0 | 42 | 45* | 22* | 48* | 12
C=CCN=c1scc(-c2ccccc2)n1/N=C/c1ccccn1 | 3 | -11 | 7 | 11 | 18 | 3 | . | . | . | . | .
CC(=O)c1ccc(NC(=S)NC(C)c2ccc(Cl)cc2Cl)cc1 (configuration not stated) | -5 | -14 | . | 25 | 37* | 3 | 48* | 27 | 37* | 35* | 36*
COC(=O)COc1ccc(S(=O)(=O)NCCC2=CCCCC2)cc1Cl | 1 | -2 | 5 | 20 | 56* | 1 | 57* | 31 | 52* | 39* | 49*
COc1ccccc1-n1c(C)nnc1SCC(N)=O | 0 | 10 | 0 | 1 | 43* | -1 | 1 | 4 | -4 | 1 | -5
Cc1nn(Cc2ccccc2)c(Cl)c1C(=O)OCC#N | 5 | -15 | . | -12 | -7 | 0 | . | . | . | . | .
O=C(COc1ccc(Cl)cc1Cl)NCCSc1ccc(Cl)cc1 | 18 | -1 | 7 | -33 | 91* | 3 | -36 | -23 | -21 | -1 | -26
O=C(COc1ccc(Cl)cc1)Nc1ccc(Cc2ccncc2)cc1 | -5 | -19 | 1 | 25 | 62* | 9 | -48 | -8 | -35 | -8 | -12
CCn1ncc(Br)c1C(=O)Nc1ccc(F)c([N+](=O)[O-])c1 | -12 | 16 | -1 | 20 | 45* | 0 | 40 | 39* | 40* | 27* | 36*
N#C/C(=C\c1ccc(O)c([N+](=O)[O-])c1)c1nc2ccccc2s1 | -7 | -20 | . | 7 | 39* | 2 | 15 | 12 | 9 | 4 | 16
CC(O)C1CCC2C3CC[C@H]4CC(O)CCC4(C)C3CC3(OCCO3)C12C (some centres not stated) | 2 | 6 | -3 | 9 | 57* | 2 | 6 | 3 | -10 | 2 | 12
CC(C)NC(=O)CN1CCC(c2ccccc2)C(O)C1 (configuration not stated) | 0 | -4 | . | 2 | 0 | 1 | . | . | . | . | .
CCN(CC)C(=O)CC(c1ccc(F)cc1)c1ccc(OC)cc1 (configuration not stated) | 2 | 7 | 8 | 5 | 12 | 0 | . | . | . | . | .
Brc1ccc(Nc2nc(-c3cccnc3)cs2)cc1 | -11 | -7 | . | 28 | 37* | 1 | 42 | 31 | 43* | 38* | 34*
Cc1noc(-c2ccc(C(F)(F)F)cc2)c1NC(=O)Nc1ccc(Cl)cc1 | . | -1 | . | 12 | 63* | 1 | 53* | 31 | 53* | 25* | 37*
CC1Cc2ccccc2N1S(=O)(=O)c1cccc(C(=O)N2CC(=O)Nc3ccccc32)c1 (configuration not stated) | . | -2 | . | -8 | -2 | 0 | . | . | . | . | .
COc1ccc(C(CC(=O)O)NC(=O)c2cccs2)cc1 (configuration not stated) | 0 | -11 | 0 | -1 | 8 | 0 | . | . | . | . | .
O=C1CCCC/C1=C/Nc1cccc(C(F)(F)F)c1 | 7 | -4 | . | 0 | -1 | -1 | . | . | . | . | .
COc1c(/C=N/NC(N)=S)c(C)nn1-c1ccccc1 | 0 | -7 | 5 | -9 | -34 | 0 | . | . | . | . | .
Cc1ccc(S(=O)(=O)/C(C#N)=C/c2c(N3CC(C)OC(C)C3)nc3c(C)cccn3c2=O)cc1 (configuration not stated) | -1 | -8 | 4 | 14 | 23 | 2 | . | . | . | . | .
C=CCc1ccccc1OCC(O)CN1CCN(C(=O)OCC)CC1 (configuration not stated) | 3 | -1 | 8 | 35* | 31 | 2 | . | . | . | . | . | NPY-Y2 pot conf=11;NPY-Y1 counter=13;NPY-Y1 ag 2=20*;CNGC inhibitor=1;Y2 agonist ctr=6
O=C(NC1CCCCC1)C(c1ccc(F)cc1)N(Cc1ccco1)C(=O)CN1C(=O)c2ccccc2S1(=O)=O (configuration not stated) | 9 | 8 | 2 | -10 | -9 | 0 | . | . | . | . | .
CCC(C)N(C)C1CCN(C(=S)Nc2cccc(OC)c2)CC1 (configuration not stated) | -2 | -3 | . | 82* | 0 | 1 | . | . | . | . | . | NPY-Y2 pot conf=-3;NPY-Y1 counter=3;NPY-Y1 ag 2=-4;CNGC inhibitor=3;Y2 agonist ctr=8
c1cc2ccc3ccc(CN4CCOCC4)c4ccc(c1)c2c34 | 8 | 0 | 3 | -1 | -20 | 0 | . | . | . | . | .
CC(C)COC(=O)NC1c2ccccc2Oc2ccccc21 | . | 4 | . | 100* | -38 | 1 | . | . | . | . | . | NPY-Y2 pot conf=-17;NPY-Y1 counter=-33;NPY-Y1 ag 2=-32;CNGC inhibitor=-21;Y2 agonist ctr=-8
